Test results from ChEMBL document CHEMBL3616437, “Thiazole compounds with activity against Cryptococcus gattii and Cryptococcus neoformans in vitro” (Eur J Med Chem, 2015).
≈ marks a conversion by molar mass, not a printed value.

Key:
[1] = tested on: Cryptococcus gattii species complex; assay: Antifungal activity against Cryptococcus gattii L24/01 after 48 to 72 hrs by broth microdilution method; type: functional, Cryptococcus bacillisporus
Outline: (§1)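 CLSI M27-A3 broth microdilution in RPMI with L-glutamine, buffered to pH 7.0 with 0.165 M MOPS. Colonies grown twice on SDA, 48 h at 35°C. Inoculum set to 70% transmittance at 530 nm, then diluted to 1-5 x10^3 cells/mL. Test agents dissolved in DMSO, serially diluted, tested at 0.1 to 62.5 µM. Plates held at 35°C for 48-72 h. MIC is the lowest concentration giving an optically clear well, read visually against drug-free growth controls.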

[2] = tested on: Cryptococcus gattii species complex; assay: Antifungal activity against Cryptococcus gattii 23/10993 after 48 to 72 hrs by broth microdilution method; type: functional, Cryptococcus bacillisporus; outline: as §1
Cryptococcus neoformans [3] = assay: Ratio of compound MIC for Cryptococcus neoformans LMM820 in presence of amphotericin B to compound MIC for Cryptococcus neoformans LMM820 in absence of amphotericin B by checkerboard microtiter test; type: functional
Outline: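 Checkerboard microdilution: eight two-fold dilutions of test compound (0.11 to 15.6 µM) crossed with amphotericin B (0.025 to 3.9 µM, in DMSO) or fluconazole (0.48 to 62.5 µM, in water). Inoculum per CLSI M27-A3 in RPMI-MOPS pH 7.0, 1-5 x10^3 cells/mL. Growth 48 to 72 h. Effective MIC is the combination concentration giving complete inhibition. FICs derived from MICs in combination versus alone.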

Cryptococcus neoformans [4] = assay: Antifungal activity against Cryptococcus neoformans LMM820 after 48 to 72 hrs by broth microdilution method; type: functional
Outline: (§2)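 CLSI M27-A3 broth microdilution. Isolates subcultured twice on SDA, 48 h at 35°C. Saline suspension adjusted to 70% transmittance at 530 nm, then diluted to 1-5 x10^3 cells/mL in RPMI with L-glutamine, 0.165 M MOPS, pH 7.0. Compounds in DMSO, tested at […]. 35°C for 48-72 h. MIC read visually as the lowest concentration giving an optically clear well.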

Cryptococcus neoformans [5] = assay: Antifungal activity against Cryptococcus neoformans 27JF after 48 to 72 hrs by broth microdilution method; type: functional; outline: as §2
[6] = tested on: Cryptococcus gattii species complex; assay: Antifungal activity against Cryptococcus gattii 196L/03 after 48 to 72 hrs by broth microdilution method; type: functional, Cryptococcus bacillisporus; outline: as §1
Cryptococcus neoformans [7] = assay: Antifungal activity against Cryptococcus neoformans F10 after 48 to 72 hrs by broth microdilution method; type: functional; outline: as §2
Cryptococcus neoformans [8] = assay: Antifungal activity against Cryptococcus neoformans ATCC 24067 after 48 to 72 hrs by broth microdilution method; type: functional; outline: as §2
[9] = tested on: Cryptococcus gattii species complex; assay: Antifungal activity against Cryptococcus gattii LMM818 after 48 to 72 hrs by broth microdilution method; type: functional, Cryptococcus bacillisporus; outline: as §1
[10] = tested on: Cryptococcus gattii species complex; assay: Antifungal activity against Cryptococcus gattii 547/OTTI-97-PI-10 after 48 to 72 hrs by broth microdilution method; type: functional, Cryptococcus bacillisporus; outline: as §1
Cryptococcus neoformans [11] = assay: Antifungal activity against Cryptococcus neoformans ATCC 62066 after 48 to 72 hrs by broth microdilution method; type: functional
Cryptococcus neoformans [12] = assay: Antifungal activity against Cryptococcus neoformans WP after 48 to 72 hrs by broth microdilution method; type: functional; outline: as §2
Vero = assay: Cytotoxicity against African green monkey Vero cells assessed as cell viability measured after 48 hrs by MTT assay; type: cell-based; details: Chlorocebus sabaeus
Outline: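 VERO cells in D-MEM with 5% FBS, used up to 20 passages. Seeded 1 x 10^4 cells/well, pre-incubated 24 h at 37°C. Exposed 48 h at 37°C, 5% CO2, to eight nonserial dilutions from 100 to 0.0128 µM, with 0.5% DMSO control. MTT reduction read-out, corrected for background and blank. IC50 reported as median with 95% CI. Triplicate, two independent experiments.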

[13] = tested on: Cryptococcus gattii species complex; assay: Antifungal activity against Cryptococcus gattii L27/01 after 48 to 72 hrs by broth microdilution method; type: functional, Cryptococcus bacillisporus; outline: as §1
[14] = tested on: Cryptococcus gattii species complex; assay: Antifungal activity against Cryptococcus gattii L28/02 after 48 to 72 hrs by broth microdilution method; type: functional, Cryptococcus bacillisporus; outline: as §1
[15] = tested on: Cryptococcus bacillisporus; assay: Antifungal activity against Cryptococcus gattii ATCC 32608 after 48 to 72 hrs by broth microdilution method; type: functional; outline: as §1
[16] = tested on: Cryptococcus gattii species complex; assay: Antifungal activity against Cryptococcus gattii 1913ER after 48 to 72 hrs by broth microdilution method; type: functional, Cryptococcus bacillisporus; outline: as §1
Cryptococcus neoformans [17] = assay: Antifungal activity against Cryptococcus neoformans ATCC 28957 after 48 to 72 hrs by broth microdilution method; type: functional; outline: as §2
[18] = Selectivity index, ratio of IC50 for African green monkey Vero cells to MIC for Cryptococcus neoformans ATCC 24067; type: toxicity, cell-based
Cryptococcus neoformans [19] = assay: Antifungal activity against Cryptococcus neoformans 28JF after 48 to 72 hrs by broth microdilution method; type: functional; outline: as §2
[20] = tested on: Cryptococcus gattii species complex; assay: Antifungal activity against Cryptococcus gattii 135L/03 after 48 to 72 hrs by broth microdilution method; type: functional, Cryptococcus bacillisporus; outline: as §1
[21] = Cytotoxicity against C57BL/6 mouse peritoneal macrophages assessed as cell viability measured after 48 hrs by MTT assay; type: cell-based; details: C57BL/6, Peritoneal macrophage cell
Outline: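 Thioglycollate-elicited peritoneal macrophages from male C57BL/6 mice, 6–8 weeks old, in RPMI with 10% FBS. Seeded 1 x 10^5 cells/well, pre-incubated 24 h at 37°C. Exposed 48 h at 37°C, 5% CO2, to eight nonserial dilutions from 100 to 0.0128 µM, with 0.5% DMSO control. MTT read-out, % inhibition versus DMSO control. IC50 reported as median with 95% CI. Triplicate, two independent experiments.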

[22] = tested on: Cryptococcus gattii species complex; assay: Antifungal activity against Cryptococcus gattii ICB181 after 48 to 72 hrs by broth microdilution method; type: functional, Cryptococcus bacillisporus; outline: as §1
Cryptococcus neoformans [23] = assay: Antifungal activity against Cryptococcus neoformans 96806 after 48 to 72 hrs by broth microdilution method; type: functional; outline: as §2
Cryptococcus neoformans [24] = assay: Antifungal activity against Cryptococcus neoformans VM-MCMMPI after 48 to 72 hrs by broth microdilution method; type: functional; outline: as §2
Cryptococcus neoformans [25] = assay: Antifungal activity against Cryptococcus neoformans CN31 after 48 to 72 hrs by broth microdilution method; type: functional; outline: as §2
[26] = Selectivity index, ratio of IC50 for C57BL/6 mouse peritoneal macrophages to MIC for Cryptococcus neoformans ATCC 24067
Outline: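 SI = IC50/MIC. Thioglycollate-elicited peritoneal macrophages from C57BL/6 mice are seeded at 1 x 10^5/well. They are exposed for 48 h at 37°C to eight concentrations from 100 to 0.0128 µM. Viability read by MTT versus 0.5% DMSO control, triplicate in two experiments.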

Cryptococcus neoformans [27] = assay: Antifungal activity against Cryptococcus neoformans 5396 after 48 to 72 hrs by broth microdilution method; type: functional; outline: as §2

- MIC [1]: 2.9 µM (≈ 0.915 µg/mL)
- MIC [2]: 2.6 µM (≈ 0.82 µg/mL)
- MIC (Cryptococcus neoformans [4]): 3.2 µM (≈ 1.01 µg/mL)
- MIC (Cryptococcus neoformans [5]): 3.5 µM (≈ 1.1 µg/mL)
- MIC [6]: 2.9 µM (≈ 0.915 µg/mL)
- MIC (Cryptococcus neoformans [7]): 2.2 µM (≈ 0.694 µg/mL)
- MIC (Cryptococcus neoformans [8]): 1.9 µM (≈ 0.599 µg/mL)
- MIC [9]: 4.5 µM (≈ 1.42 µg/mL)
- MIC [10]: 2.6 µM (≈ 0.82 µg/mL)
- MIC (Cryptococcus neoformans [11]): 1.9 µM (≈ 0.599 µg/mL)
- MIC (Cryptococcus neoformans [12]): 3.2 µM (≈ 1.01 µg/mL)
- MIC [13]: 2.2 µM (≈ 0.694 µg/mL)
- MIC [14]: 4.2 µM (≈ 1.32 µg/mL)
- MIC [15]: 2.9 µM (≈ 0.915 µg/mL)
- MIC [16]: 2.2 µM (≈ 0.694 µg/mL)
- MIC (Cryptococcus neoformans [17]): 2.2 µM (≈ 0.694 µg/mL)
- MIC (Cryptococcus neoformans [19]): 3.5 µM (≈ 1.1 µg/mL)
- MIC [20]: 2.6 µM (≈ 0.82 µg/mL)
- MIC [22]: 1.4 µM (≈ 0.442 µg/mL)
- MIC (Cryptococcus neoformans [23]): 1.9 µM (≈ 0.599 µg/mL)
- MIC (Cryptococcus neoformans [24]): 2.2 µM (≈ 0.694 µg/mL)
- MIC (Cryptococcus neoformans [25]): 1.9 µM (≈ 0.599 µg/mL)
- MIC (Cryptococcus neoformans [27]): 2.2 µM (≈ 0.694 µg/mL)
SMILES: COc1ccc(-c2csc(N/N=C/C3CCCCC3)n2)cc1
- MFC [1]: 3.9 µM (≈ 1.23 µg/mL)
- MFC [2]: 3.9 µM (≈ 1.23 µg/mL)
- fractional inhibitory concentration index (FICI) (Cryptococcus neoformans [3]): 2.78
- MFC (Cryptococcus neoformans [4]): 7.8 µM (≈ 2.46 µg/mL)
- MFC (Cryptococcus neoformans [5]): 7.8 µM (≈ 2.46 µg/mL)
- MFC [6]: 3.9 µM (≈ 1.23 µg/mL)
- MFC (Cryptococcus neoformans [7]): 3.9 µM (≈ 1.23 µg/mL)
- MFC [9]: 7.8 µM (≈ 2.46 µg/mL)
- MFC [10]: 3.9 µM (≈ 1.23 µg/mL)
- MFC (Cryptococcus neoformans [11]): 7.8 µM (≈ 2.46 µg/mL)
- MFC (Cryptococcus neoformans [12]): 3.9 µM (≈ 1.23 µg/mL)
- IC50 (Vero): > 100 µM
- MFC [13]: 3.9 µM (≈ 1.23 µg/mL)
- MFC [14]: 7.8 µM (≈ 2.46 µg/mL)
- MFC [15]: 3.9 µM (≈ 1.23 µg/mL)
- MFC [16]: 3.9 µM (≈ 1.23 µg/mL)
- MFC (Cryptococcus neoformans [17]): 3.9 µM (≈ 1.23 µg/mL)
- selectivity ratio [18]: 52.6
- MFC (Cryptococcus neoformans [19]): 7.8 µM (≈ 2.46 µg/mL)
- MFC [20]: 3.9 µM (≈ 1.23 µg/mL)
- IC50 [21]: > 100 µM
- MFC [22]: 1.9 µM (≈ 0.599 µg/mL)
- MFC (Cryptococcus neoformans [23]): 1.9 µM (≈ 0.599 µg/mL)
- MFC (Cryptococcus neoformans [24]): 3.9 µM (≈ 1.23 µg/mL)
- MFC (Cryptococcus neoformans [25]): 3.9 µM (≈ 1.23 µg/mL)
- Ratio [26]: 52.63
- MFC (Cryptococcus neoformans [27]): 3.9 µM (≈ 1.23 µg/mL)
